Laboratory results taken from publication PMC10240386 (Cell chemical biology, 2023).
Where two headings read alike, the source gives them in different places.

Assays:
[1] = system: P. berghei ANKA lux; assay: In vivo efficacy in mice infected with P. berghei ANKA lux; parameters: species or system Swiss Webster mice
[2] = system: Dd2β6^A117DK13^R539T; assay: Parasite growth inhibition, dual resistant strain; assay type: cell-based, Plasmodium falciparum
[3] = system: Pf20S β5 in lysate of Dd2^WT; assay: Blocking of MV151 labeling in parasite lysate; assay type: binding, Plasmodium falciparum; details: 1 h preincubation of Dd2^WT lysate
Procedure, shortened: (§1)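 Dd2 wild-type or mutant parasite pellets lysed on ice for 1 h in 50 mM Tris-HCl, 5 mM MgCl2, 1 mM DTT, pH 7.4, then centrifuged; protein quantified by BCA. 5–10 µg of lysate protein preincubated with test compound for 1 h at 37°C. MV151 added at 2 µM final for a further 1 h at 37°C, protected from light. Run on 12% Bis-Tris SDS-PAGE and scanned at Cy3/TAMRA (λex 532, λem 560 nm).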

[4] = molecular target: human c-20S β5c (Homo sapiens, UniProt P20618+P28074); assay: Proteasome IC50 determination, human c-20S β5c; assay type: biochemical
Procedure, shortened: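 Human c-20S (0.2 nM) assayed in 20 mM HEPES, 0.5 mM EDTA, 0.1 mg/mL BSA, pH 7.5, with 0.02% SDS and 25 µM suc-LLVY-AMC. Pf20S (1 nM) assayed in 50 mM Tris, 5 mM MgCl2, 1 mM DTT, pH 7.4, with 12 nM PA28α, 0.5 µM WLW-VS and 25 µM suc-LLVY-AMC. Test compound given as a 3-fold series, 100–0.0017 µM final. AMC read at 360/460 nm for 1–2 h; linear velocities fitted to a dose-response equation. Run in duplicate or triplicate.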

[5] = system: Pf20Sβ5^A49S; assay: Blocking of MV151 labeling in parasite lysate; assay type: binding, Plasmodium falciparum; details: 1 h preincubation of Dd2β5^A49S lysate
Procedure, shortened: as §1

[6] = system: HepG2 cells; assay: HepG2 cell viability assay; assay type: cell-based; details: read-out: HepG2
[7] = system: intracellular Pf20S β5 with the β6^A117D mutation; assay: Intraparasitic hybrid activation and proteasome inhibition assay; assay type: cell-based, Plasmodium falciparum; details: ATZ4 700 nM, Dd2β6^A117D parasites, compared with WT
Procedure, shortened: (§2)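 Dd2 wild-type and mutant lines grown synchronized to 5–8% parasitemia. Early-trophozoite infected erythrocytes pulsed 6 h with test compound (700 or 800 nM) or DMSO, then washed four times in complete medium. Parasites released with saponin, washed in cold PBS and lysed in 20 mM Tris-HCl, 5 mM MgCl2, 1 mM DTT, pH 7.4. Equal lysate amounts labeled with 2 µM MV151 for 1 h at 37°C, separated by SDS-PAGE and scanned on the TAMRA channel.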

[8] = system: Dd2β5^A49S; assay: Parasite growth inhibition assay, erythrocytic stage; assay type: cell-based, Plasmodium falciparum
[9] = system: Pf20Sβ6^A117D; assay: Blocking of MV151 labeling in parasite lysate; assay type: binding, Plasmodium falciparum; details: 1 h preincubation of Dd2β6^A117D lysate
Procedure, shortened: as §1

[10] = system: intracellular Pf20S β5 with the β5^A49S mutation; assay: Intraparasitic hybrid activation and proteasome inhibition assay; assay type: cell-based, Plasmodium falciparum; details: ATZ4 700 nM, Dd2β5^A49S parasites, compared with WT
Procedure, shortened: as §2

[11] = molecular target: human i-20S β5i (Homo sapiens, UniProt P20618+P28062); assay: Proteasome IC50 determination, human i-20S β5i; assay type: biochemical
Procedure, shortened: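 Human i-20S (0.4 nM) assayed in 20 mM HEPES, 0.5 mM EDTA, 0.1 mg/mL BSA, pH 7.5, with 0.02% SDS and 15 µM Ac-ANW-AMC. Pf20S (1 nM) assayed in 50 mM Tris, 5 mM MgCl2, 1 mM DTT, pH 7.4, with 12 nM PA28α, 0.5 µM WLW-VS and 25 µM suc-LLVY-AMC. Test compound given as a 3-fold series, 100–0.0017 µM final. AMC read at 360/460 nm for 1–2 h; velocities fitted to a dose-response equation. Run in duplicate or triplicate.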

[12] = system: P. berghei G2025^R551T (K13^R551T); assay: Modified Peters' 4-day suppressive test for recrudescence, ART-resistant strain; assay type: in vivo, Swiss Webster mice; details: ART 50 mg/kg, ATZ4 100 mg/kg i.p. day 0 to day 2
[13] = system: Pf Dd2^WT; assay: Parasite growth inhibition assay, erythrocytic stage; assay type: cell-based, Plasmodium falciparum; details: for EC50: read-out: EC50 Pf Dd2^WT
[14] = system: DHA-resistant clones DR1, DR2, DR4 derived from Dd2; assay: Standard 72-h in vitro assay on DHA-resistant clones; assay type: cell-based, Plasmodium falciparum; details: standard 72-h assay
[15] = system: Dd2β6^A117D; assay: Parasite growth inhibition assay, erythrocytic stage; assay type: cell-based, Plasmodium falciparum
[16] = molecular target: Pf20S β5 (Plasmodium falciparum, UniProt A0A5K1K7U1+Q8IJT1); assay: biochemical; assay type: biochemical; details: for activity against Pf20S: Pf20S β5
[17] = EC50 fold change, three experiments (Figure 6B)

C[C@H]1[C@@H](CC(=O)NCCCC(=O)N[C@@H](CC(=O)NC(C)(C)C)C(=O)NCCNC(=O)c2cc(-c3ccccc3F)ccc2F)O[C@@H]2O[C@@]3(C)CC[C@H]4[C@H](C)CC[C@@H]1[C@@]24OO3 [ATZ4, (S)-N4-(tert-butyl)-N1-(2-(2′,4-difluoro-[1,1′-biphenyl]-3-carboxamido)ethyl)-2-(4-(2-((3R,5aS,6R,8aS,9R,10R,12R,12aR)-3,6,9-trimethyldecahydro-12H-3,12-epoxy[1,2]dioxepino[4,3-i]isochromen-10-yl)acetamido)butanamido)succinamide]
effect on parasite load ([1]; 10 mg/kg i.p. once daily day 3 to day 6, luminescence on day 7): no detectable effect | decrease in parasite load ([1]; 25 mg/kg i.p. once daily day 3 to day 6, luminescence on day 7): 1.2 log10 | decrease in parasite load ([1]; 50 mg/kg i.p. once daily day 3 to day 6, luminescence on day 7, to below the limit of detection): > 3 log10 | potency across Dd2, Dd2β6^A117D, Dd2K13^R539T and Dd2β6^A117DK13^R539T [2]: equipotent | blocking of MV151 labeling of β5 [3]: dose dependently blocked labeling of β5 | IC50 [4]: 890 ± 140 nM | blocking of MV151 labeling of β5 [5]: prevented PI01 and ATZ4 from inhibiting | EC50 ([6]; Homo sapiens, HepG2, 72 h): 9400 nM | inhibition of Pf20S β5 labeling by MV151 after 6 h pulse and washing [7]: similarly effective | fold improvement over PI01 against Dd2β5^A49S [8]: > 100 fold | fold more resistant / reduced potency, Dd2β5^A49S versus parental Dd2 ([8]; EC50 ratio): ≤ 3.6 fold | EC50 ([8]; Plasmodium falciparum, 72 h, read-out: EC50 Dd2β5^A49S): 5.9 ± 1.9 nM | blocking of MV151 labeling of β5 [9]: prevented PI01 and ATZ4 from inhibiting | inhibition of Pf20S β5 labeling by MV151 after 6 h pulse and washing [10]: similarly effective | IC50 [11]: 200 ± 57 nM | mice with positive blood smear on day 6 [12]: 0% | mice with positive blood smear on day 8 [12]: 0% | mice with positive blood smear on day 10 [12]: 60% | times more potent than ART1 against Dd2 ([13]; EC50 ratio): 10 times | EC50 ([13]; Plasmodium falciparum, DD2, Erythrocyte, 72 h): 4.3 ± 1.3 nM | susceptibility of DHA-resistant clones compared with WT Dd2 [14]: equally susceptible | fold improvement over PI01 against Dd2β6^A117D [15]: ≥ 5 fold | fold more resistant / reduced potency, Dd2β6^A117D versus parental Dd2 ([15]; EC50 ratio): ≤ 2.9 fold | EC50 ([15]; Plasmodium falciparum, 72 h, read-out: EC50 Dd2β6^A117D): 6.7 ± 2.2 nM | IC50 [16]: 4.3 ± 0.9 nM | activity against Pf20S [16]: potency comparable with that of PI01

C[C@H]1[C@@H](CC(=O)NCCCC(=O)N[C@@H](CC(=O)NC(C)(C)C)C(=O)NCCNC(=O)c2cc(-c3ccccc3F)ccc2F)O[C@@H]2O[C@@]3(C)CC[C@H]4[C@H](C)CC[C@@H]1[C@@]24O3 [Deoxy-ATZ4, (S)-N4-(tert-butyl)-N1-(2-(2′,4-difluoro-[1,1′-biphenyl]-3-carboxamido)ethyl)-2-(4-(2-((2R,3R,3aS,3a1R,6R,6aS,9S,10aR)-3,6,9-trimethyldecahydro-10aH-3a1,9-epoxyoxepino [4,3,2-ij]isochromen-2-yl)acetamido)butanamido)succinamide]
fold less potent against Dd2β6^A117DK13^R539T compared with Dd2 and Dd2K13^R539T [2, 17]: 11.0 fold | EC50 ([6]; 72 h cell viability, mean ± SD): 10800 nM | EC50 ([13]; 72 h growth inhibition in red blood cells, mean ± SD): 21.6 ± 1.4 nM | susceptibility of DHA-resistant clones compared with WT Dd2 [14]: equally susceptible | fold less potent against Dd2β6^A117D compared with Dd2 and Dd2K13^R539T [15, 17]: 5.6 fold | activity against Pf20S [16]: potency comparable with that of PI01
